Experimental data as given in ChEMBL document CHEMBL2424619, “Small-molecule ligands of methyl-lysine binding proteins: optimization of selectivity for L3MBTL3” (J Med Chem, 2013).
The source made the active and inactive calls. The rule behind the calls is not given here.

Assays:
[1] = molecular target: T1, Lethal(3)malignant brain tumor-like protein 3 (Homo sapiens) (UniProt Q96JM7); experiment: Displacement of mero76-UNC1215 from GFP-L3MBTL3 (unknown origin) expressed in HEK293 cells at 1 equivalent dose after 3 hrs by immunofluorescence assay; assay type: cell-based
T1 sequence (whole entry): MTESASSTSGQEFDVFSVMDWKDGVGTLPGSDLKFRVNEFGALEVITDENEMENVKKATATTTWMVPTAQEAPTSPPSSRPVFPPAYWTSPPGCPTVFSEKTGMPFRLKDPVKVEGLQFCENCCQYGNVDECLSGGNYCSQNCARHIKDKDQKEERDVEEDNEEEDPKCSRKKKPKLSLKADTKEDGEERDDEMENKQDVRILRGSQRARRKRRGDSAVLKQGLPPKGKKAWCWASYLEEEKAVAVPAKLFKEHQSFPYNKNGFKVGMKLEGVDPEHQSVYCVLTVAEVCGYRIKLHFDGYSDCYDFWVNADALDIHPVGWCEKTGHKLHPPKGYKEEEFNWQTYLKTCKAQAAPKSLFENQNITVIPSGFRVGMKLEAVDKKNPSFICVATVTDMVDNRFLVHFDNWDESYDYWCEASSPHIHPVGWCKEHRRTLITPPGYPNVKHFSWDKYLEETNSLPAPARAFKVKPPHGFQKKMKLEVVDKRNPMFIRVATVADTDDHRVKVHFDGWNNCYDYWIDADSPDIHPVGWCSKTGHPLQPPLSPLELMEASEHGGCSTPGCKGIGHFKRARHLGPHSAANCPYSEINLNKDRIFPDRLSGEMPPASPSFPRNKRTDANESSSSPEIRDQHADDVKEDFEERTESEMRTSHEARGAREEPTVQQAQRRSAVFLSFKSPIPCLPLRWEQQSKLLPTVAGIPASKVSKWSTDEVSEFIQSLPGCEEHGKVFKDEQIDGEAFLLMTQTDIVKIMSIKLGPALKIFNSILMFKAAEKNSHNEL
Procedure, shortened: (§1)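 HEK293 cells seeded on coverslips, transfected 24 h later with GFP-L3MBTL3 (N-terminal GFP fusion of full-length protein), then after 16 h loaded with mero76 conjugate (5 μM) for 3 h. Competitor then added at 5 μM or 25 μM (1 or 5 equivalents relative to probe) for a further 3 h. Hoechst-stained; spinning-disk confocal imaging scored loss of probe foci.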

[2] = molecular target: T2, E3 ubiquitin-protein ligase UHRF1 (Homo sapiens, UniProt Q96T88); experiment: Inhibition of UHRF1 (unknown origin) after 30 mins by AlphaScreen assay
T2 sequence (Q96T88 whole entry): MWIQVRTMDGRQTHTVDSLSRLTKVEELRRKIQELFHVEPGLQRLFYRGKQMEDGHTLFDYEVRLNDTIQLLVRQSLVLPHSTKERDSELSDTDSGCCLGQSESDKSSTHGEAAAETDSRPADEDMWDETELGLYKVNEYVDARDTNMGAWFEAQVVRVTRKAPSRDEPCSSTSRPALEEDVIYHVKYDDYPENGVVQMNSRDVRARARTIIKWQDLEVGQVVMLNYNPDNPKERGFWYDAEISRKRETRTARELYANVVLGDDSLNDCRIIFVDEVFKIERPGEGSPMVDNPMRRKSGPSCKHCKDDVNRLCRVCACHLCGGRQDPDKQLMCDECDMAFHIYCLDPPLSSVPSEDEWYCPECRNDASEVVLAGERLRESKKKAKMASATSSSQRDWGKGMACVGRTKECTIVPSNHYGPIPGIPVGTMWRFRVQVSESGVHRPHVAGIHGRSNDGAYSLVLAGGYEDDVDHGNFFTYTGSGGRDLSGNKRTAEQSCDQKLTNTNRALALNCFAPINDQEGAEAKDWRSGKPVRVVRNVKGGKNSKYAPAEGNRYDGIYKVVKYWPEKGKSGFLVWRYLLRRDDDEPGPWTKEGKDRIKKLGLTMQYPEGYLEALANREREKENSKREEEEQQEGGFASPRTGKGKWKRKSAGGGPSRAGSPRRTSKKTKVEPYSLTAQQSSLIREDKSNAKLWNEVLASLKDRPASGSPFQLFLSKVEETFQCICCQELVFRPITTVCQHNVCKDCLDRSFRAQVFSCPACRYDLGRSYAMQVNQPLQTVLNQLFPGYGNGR
Procedure, shortened: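 AlphaScreen competition with histone peptide. Compounds in 3-fold, 10-point dilutions, top 10 or 30 μM; buffer 20 mM Tris pH 8.0, 25 mM NaCl, 2 mM DTT, 0.05% Tween-20. Protein-peptide mix 30 min RT, then streptavidin donor plus nickel-chelate acceptor beads (GST acceptor beads for GST-tagged PHF23, JARID1A) 30 min RT dark. […] Protein-free His6-biotin peptide counterscreen.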

[3] = molecular target: T1, Lethal(3)malignant brain tumor-like protein 3 (Homo sapiens); experiment: Binding affinity to L3MBTL3 in human G401 cells by Western blot based pulldown assay; assay type: cell-based; conditions: G-401
Procedure, shortened: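 G-401 lysate made in Tris pH 8.0, 500 mM NaCl, EDTA, 1% Triton, diluted to 150 mM NaCl. […] Streptavidin beads saturated with biotinylated probe (biotin as control), rotated with lysate overnight at 4 °C, washed, eluted; SDS-PAGE and immunoblot for endogenous L3MBTL3.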

[4] = molecular target: T3, Chromobox protein homolog 7 (Homo sapiens, UniProt O95931); experiment: Inhibition of CBX7 (unknown origin) after 30 mins by AlphaScreen assay
T3 sequence (O95931 whole entry): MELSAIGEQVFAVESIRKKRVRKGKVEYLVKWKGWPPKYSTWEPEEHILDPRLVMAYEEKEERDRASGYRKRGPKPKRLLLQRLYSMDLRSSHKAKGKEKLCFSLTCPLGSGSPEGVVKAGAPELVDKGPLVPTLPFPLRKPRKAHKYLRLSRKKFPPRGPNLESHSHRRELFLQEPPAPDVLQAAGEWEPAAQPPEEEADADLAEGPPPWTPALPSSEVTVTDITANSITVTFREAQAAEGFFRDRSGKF
Procedure, shortened: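 AlphaScreen competition with histone peptide. Compounds in 3-fold, 10-point dilutions, top 10 or 30 μM; buffer 20 mM Tris pH 8.0, 25 mM NaCl, 2 mM DTT, 0.05% Tween-20. Protein-peptide mix 30 min RT, then streptavidin donor plus nickel-chelate acceptor beads (GST acceptor beads for GST-tagged PHF23, JARID1A) 30 min RT dark. Protein-free His6-biotin peptide counterscreen.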

HEK-293T = experiment: Cytotoxicity against HEK293T/17 cells assessed as cell viability up to 100 uM after 24 hrs by CellTiter-Glo luminescence assay; assay type: cell-based; conditions: human
Procedure, shortened: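 Cell viability by CellTiter-Glo luminescence, compound tested up to 100 μM.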

[5] = molecular target: T1, Lethal(3)malignant brain tumor-like protein 3 (Homo sapiens); experiment: Displacement of mero76-UNC1215 from GFP-L3MBTL3 (unknown origin) expressed in HEK293 cells at 5 uM after 3 hrs by immunofluorescence assay; assay type: cell-based; procedure, shortened: as §1

Structure (SMILES) | Activity [1] | IC50 [2] | Activity [3] | IC50 [4] | Activity (HEK-293T) | Activity [5]
O=C(c1ccc(C(=O)N2CCC(N3CCCC3)CC2)c(Nc2ccccc2)c1)N1CCC(N2CCCC2)CC1 | Active | > 10 µM | Active | > 10 µM | Non-toxic | –
O=C(c1ccc(C(=O)N2CCC(N3CCCCC3)CC2)cc1)N1CCC(N2CCCCC2)CC1 | – | > 10 µM | inactive | > 10 µM | – | –
CCN1Cc2ccc(NC(=O)c3ccc(C(=O)N4CCC(C5CCCN5)CC4)c(Nc4ccccc4)c3)cc2C1 (stereo not drawn) | Active | > 10 µM | Active | > 10 µM | – | Active
CCN1Cc2ccc(NC(=O)c3ccc(C(=O)N4CCC(C5CCCN5)CC4)cc3)cc2C1 (stereo not drawn) | Active | > 10 µM | – | > 10 µM | Non-toxic | Active
